Reference: ChEMBL document CHEMBL4342411, “Novel multitarget 5-arylidenehydantoins with arylpiperazinealkyl fragment: Pharmacological evaluation and investigation of cytotoxicity and metabolic stability” (Bioorg Med Chem, 2019)

The compounds below were run against 3',5'-cyclic-AMP phosphodiesterase 4B (Homo sapiens) (UniProt Q07343). Details: Sf9, 10^-5.5 M.
Chain of 3',5'-cyclic-AMP phosphodiesterase 4B (Homo sapiens) (Q07343 whole entry): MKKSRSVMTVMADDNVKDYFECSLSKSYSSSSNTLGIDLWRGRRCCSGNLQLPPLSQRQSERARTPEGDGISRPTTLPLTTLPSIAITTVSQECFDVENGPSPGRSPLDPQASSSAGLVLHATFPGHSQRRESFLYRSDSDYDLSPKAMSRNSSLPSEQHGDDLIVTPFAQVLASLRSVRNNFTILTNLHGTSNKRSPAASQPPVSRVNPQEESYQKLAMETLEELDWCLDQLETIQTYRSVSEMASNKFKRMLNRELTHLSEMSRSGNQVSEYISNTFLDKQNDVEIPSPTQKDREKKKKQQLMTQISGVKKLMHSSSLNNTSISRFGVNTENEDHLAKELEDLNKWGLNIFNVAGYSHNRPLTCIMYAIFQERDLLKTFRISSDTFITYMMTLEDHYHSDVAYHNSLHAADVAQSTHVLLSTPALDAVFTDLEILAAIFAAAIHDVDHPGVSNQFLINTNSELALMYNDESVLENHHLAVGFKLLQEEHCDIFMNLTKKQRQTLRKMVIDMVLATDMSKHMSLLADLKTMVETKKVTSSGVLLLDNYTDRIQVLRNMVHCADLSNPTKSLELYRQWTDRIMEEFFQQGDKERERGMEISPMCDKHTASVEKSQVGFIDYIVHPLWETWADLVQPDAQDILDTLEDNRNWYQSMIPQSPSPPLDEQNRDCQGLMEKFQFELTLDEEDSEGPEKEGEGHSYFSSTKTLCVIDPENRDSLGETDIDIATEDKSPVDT

inhibition [%] | SMILES
84 | COc1ccc(C2CNC(=O)C2)cc1OC1CCCC1 (centres undefined)

The compounds below were run on SW480 (assay: Cytotoxicity against human SW480 cells assessed as growth inhibition measured after 72 hrs by MTT assay). Details: SW480, 72 h.
Type: functional, cell-based
Outline: (§1)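 Cells were seeded at 1 × 10^4 per well: SW480 in MEM, PC3 in RPMI 1640, HaCaT in DMEM high glucose, each with 10% FBS. Compounds were added at 10–140 µM and incubated for 72 h. MTT was then added at 0.5 mg/mL in serum-free medium for 4 h at 37 °C. Formazan was dissolved in DMSO/isopropanol (1:1) and read at 570 nm. IC50 was given in µM; untreated cells served as control.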

SMILES | IC50 [nM]
COc1cccc2c1C(=O)c1c(O)c3c(c(O)c1C2=O)C[C@@](O)(C(=O)CO)C[C@@H]3O[C@H]1C[C@H](N)[C@H](O)[C@H](C)O1 [DOXORUBICIN] | 290

The compounds below were run on HaCaT (assay: Cytotoxicity against human HaCaT cells assessed as growth inhibition measured after 72 hrs by MTT assay). Details: not given.
Type: cell-based
Outline: as §1

SMILES | IC50 [nM]
COc1cccc2c1C(=O)c1c(O)c3c(c(O)c1C2=O)C[C@@](O)(C(=O)CO)C[C@@H]3O[C@H]1C[C@H](N)[C@H](O)[C@H](C)O1 [DOXORUBICIN] | 235

Each compound was assayed on PC-3 (assay: Cytotoxicity against human PC3 cells assessed as growth inhibition measured after 72 hrs by MTT assay). Details: PC-3, 72 h.
Type: functional, cell-based
Outline: as §1

SMILES | IC50 [nM]
COc1cccc2c1C(=O)c1c(O)c3c(c(O)c1C2=O)C[C@@](O)(C(=O)CO)C[C@@H]3O[C@H]1C[C@H](N)[C@H](O)[C@H](C)O1 [DOXORUBICIN] | 590
